Drawing on ChEMBL document CHEMBL5608194, “Novel neuroprotective 5,6-dihydropyrido[2',1':2,3]imidazo[4,5-c]quinoline derivatives acting through cholinesterase inhibition and CB2 signaling modulation” (Eur J Med Chem, 2024), this text covers Activity for 14 compounds.

Data set [1] concerns SH-SY5Y. Kind of data set: Neuroprotective activity against ATRA-differentiated and 3-NPA induced cell death in human SH-SY5Y cells assessed as cell death at 0.1 uM incubated for 48 hrs by propidium iodide staining based fluorescence assay (reference value: 100%). It is filed as functional. The method in brief:
(§1)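 ATRA-differentiated SH-SY5Y co-treated with compound and 20 mM 3-nitropropionic acid for 48 h; cell death by propidium iodide fluorescence, 3-NPA-treated signal set to 100 %.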

The test system of data set [2] is SH-SY5Y. Kind of data set: Neuroprotective activity against ATRA-differentiated and MPP+ induced cell death in human SH-SY5Y cells assessed as cell death at 1 uM incubated for 24 hrs by propidium iodide staining based fluorescence assay (reference value: 100%). It counts as functional. The procedure, abridged:
(§2)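 ATRA-differentiated SH-SY5Y co-treated with compound and 5 mM MPP+ for 24 h; cell death by propidium iodide fluorescence, MPP+-treated signal set to 100 %.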

Data set [3] relates to SH-SY5Y. Kind of data set: Neuroprotective activity against ATRA-differentiated and 3-NPA induced cell death in human SH-SY5Y cells assessed as cell death at 10 uM incubated for 48 hrs by propidium iodide staining based fluorescence assay (reference value: 100%). It counts as functional. The method in brief: as §1
The subject of data set [4] is SH-SY5Y. Nature of the data set: Neuroprotective activity against ATRA-differentiated and MPP+ induced cell death in human SH-SY5Y cells assessed as cell death at 0.1 uM incubated for 24 hrs by propidium iodide staining based fluorescence assay (reference value: 100%). It counts as functional. The method in brief:
as §2

The test system of data set [5] is SH-SY5Y. Kind of data set: Cytotoxicity against human SH-SY5Y cells assessed as cell death at 10 uM incubated for 72 hrs by propidium iodide staining based fluorescence assay. It counts as toxicity. The procedure, abridged: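 SH-SY5Y differentiated to neuron-like phenotype with 10 μM all-trans retinoic acid for 48 h, 20 000 cells/well. Compounds from DMSO stocks (DMSO ≤0.5 %) added, then 72 h exposure. Control wells lysed with 1 % Triton X-100 for 1 min, then all wells stained with propidium iodide for fluorescence read-out. Dead-cell proportion expressed relative to Triton X-100-treated control.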

The test system of data set [6] is SH-SY5Y. Kind of data set: Neuroprotective activity against ATRA-differentiated and 3-NPA induced cell death in human SH-SY5Y cells assessed as cell death at 1 uM incubated for 48 hrs by propidium iodide staining based fluorescence assay (reference value: 100%). It counts as functional. The procedure, abridged: as §1
The subject of data set [7] is SH-SY5Y. Nature of the data set: Neuroprotective activity against ATRA-differentiated and MPP+ induced cell death in human SH-SY5Y cells assessed as cell death at 10 uM incubated for 24 hrs by propidium iodide staining based fluorescence assay (reference value: 100%). It counts as functional. The procedure, abridged: as §2

In the case of `Cc1ccn2c3c(nc2c1)-c1ccccc1NC31CCCC1`, the Activity in the data set with SH-SY5Y [1] is recorded as 86.9%; in the data set on SH-SY5Y [2], 31.9%; with SH-SY5Y [3], 48.6%; in the data set on SH-SY5Y [4] it was 73.1%; with SH-SY5Y [5], 10.4%; in the data set on SH-SY5Y [6] it was 59%. Besides, in the data set on SH-SY5Y [7], the Activity is 68.9%.
Turning to `Cc1cccn2c3c(nc12)-c1ccccc1NC31CCCC1`, the Activity with SH-SY5Y [1] worked out at 79.2%; in the data set with SH-SY5Y [2] it was 48%; in the data set with SH-SY5Y [3] it was 60.5%; in the data set on SH-SY5Y [4], 86.7%; in the data set with SH-SY5Y [5], 8.2%; with SH-SY5Y [6], 65.3%. For the same compound, the Activity in the data set with SH-SY5Y [7] was 52.8%.
For `Cc1cccn2c3c(nc12)-c1ccccc1NC31CCCCC1`, the Activity was 76.6% in the data set with SH-SY5Y [1]; 44.4% in the data set on SH-SY5Y [2]; 61.8% in the data set on SH-SY5Y [3]; 77.7% in the data set on SH-SY5Y [4]; 9.2% in the data set on SH-SY5Y [5]; 66.1% in the data set with SH-SY5Y [6]. Further, the Activity in the data set with SH-SY5Y [7] was determined as 45.6%.
`Cc1cccn2c3c(nc12)-c1ccccc1NC31CCC(C)CC1` (centres undefined): the Activity in the data set on SH-SY5Y [1] is 86%; in the data set on SH-SY5Y [2], 53%; in the data set with SH-SY5Y [3], 64.5%; in the data set with SH-SY5Y [4], 91.8%; in the data set on SH-SY5Y [5], 9%; in the data set with SH-SY5Y [6], 65%. In addition, the Activity with SH-SY5Y [7] is given as 94%.
As to `c1ccc2c(c1)NC1(CCCCCC1)c1c-2nc2ccccn12`, the Activity in the data set on SH-SY5Y [1] is reported as 74%; in the data set on SH-SY5Y [2], 28.6%; in the data set with SH-SY5Y [3], 69%; in the data set on SH-SY5Y [4], 45.8%; in the data set on SH-SY5Y [5] it was 10.4%; in the data set on SH-SY5Y [6] it was 69.9%. Also, the Activity with SH-SY5Y [7] is recorded as 73.6%.
Take `Cc1ccn2c3c(nc2c1)-c1ccccc1NC3(C)C`: the Activity with SH-SY5Y [1] is listed as 86.2%; with SH-SY5Y [2], 46.1%; with SH-SY5Y [3], 52.9%; in the data set on SH-SY5Y [4], 65.7%; with SH-SY5Y [5], 13%; in the data set on SH-SY5Y [6], 62.4%. Besides, the Activity in the data set with SH-SY5Y [7] is on record as 59.7%.
As for `Cc1cccn2c3c(nc12)-c1ccccc1NC3(C)C`, the Activity in the data set on SH-SY5Y [1] is reported as 96.6%; in the data set on SH-SY5Y [2], 48.6%; in the data set with SH-SY5Y [3], 56.4%; with SH-SY5Y [4], 79.6%; in the data set on SH-SY5Y [5], 11%; in the data set on SH-SY5Y [6], 69.9%. For the same compound, in the data set on SH-SY5Y [7], the Activity is listed as 70.8%.
Turning to `CC1CCC2(CC1)Nc1ccccc1-c1nc3ccccn3c12` (centres undefined), the Activity amounted to 82.3% in the data set on SH-SY5Y [1]; 33.6% in the data set on SH-SY5Y [2]; 64.5% with SH-SY5Y [3]; 67.6% in the data set on SH-SY5Y [4]; 12% in the data set on SH-SY5Y [5]; 64.2% in the data set with SH-SY5Y [6]. The Activity in the data set with SH-SY5Y [7] amounted to 97.3%.
Take `CC1CCC2(CC1)Nc1ccccc1-c1nc3ccc(Br)cn3c12` (centres undefined): the Activity is 92.1% in the data set on SH-SY5Y [1]; 52.3% in the data set with SH-SY5Y [2]; 64% with SH-SY5Y [3]; 74.2% in the data set on SH-SY5Y [4]; 9.3% in the data set with SH-SY5Y [5]; 71.3% with SH-SY5Y [6]. In the data set with SH-SY5Y [7], the Activity amounted to 126.5%.
In the case of `Brc1ccc2nc3c(n2c1)C1(CCCCCC1)Nc1ccccc1-3`, the Activity amounted to 90.7% in the data set with SH-SY5Y [1]; 43.5% with SH-SY5Y [2]; 73.5% with SH-SY5Y [3]; 56.5% with SH-SY5Y [4]; 13.5% in the data set on SH-SY5Y [5]; 81.4% in the data set on SH-SY5Y [6]. Also, in the data set with SH-SY5Y [7], the Activity was 96.4%.
With `Cc1ccn2c3c(nc2c1)-c1ccccc1NC31CCC(C)CC1` (centres undefined), the Activity in the data set with SH-SY5Y [1] stood at 82.4%; with SH-SY5Y [2], 38.4%; in the data set on SH-SY5Y [3], 67%; in the data set on SH-SY5Y [4], 61.6%; in the data set with SH-SY5Y [5], 10.9%; in the data set on SH-SY5Y [6], 66.8%. Besides, in the data set with SH-SY5Y [7], the Activity is 105.9%.
On to `c1ccc2c(c1)NC1(CCCC1)c1c-2nc2ccccn12`, for which the Activity with SH-SY5Y [1] came out at 67.7%; in the data set with SH-SY5Y [2], 28.2%; with SH-SY5Y [3] it was 54.5%; in the data set with SH-SY5Y [4], 63.9%; in the data set with SH-SY5Y [5], 10.1%; in the data set with SH-SY5Y [6] it was 57.7%. The Activity in the data set with SH-SY5Y [7] is given as 42.6%.
In the case of `CC(=O)N[C@@H](CS)C(=O)O` [ACETYLCYSTEINE], the Activity in the data set on SH-SY5Y [1] was 95.5%; with SH-SY5Y [3], 37%; in the data set with SH-SY5Y [6] it was 80.8%.
As for `Cc1cccn2c3c(nc12)-c1ccccc1NC31CCCCCC1`, the Activity amounted to 83.8% with SH-SY5Y [1]; 38.8% in the data set with SH-SY5Y [2]; 60.3% with SH-SY5Y [3]; 67.2% in the data set with SH-SY5Y [4]; 9.3% with SH-SY5Y [5]; 71% in the data set with SH-SY5Y [6]. Besides, the Activity in the data set with SH-SY5Y [7] came out at 91.4%.
